Measured values from ChEMBL document CHEMBL3826878, “Design, synthesis, molecular docking and biological evaluation of thiophen-2-iminothiazolidine derivatives for use against Trypanosoma cruzi” (Bioorg Med Chem, 2016).

Assays:
Trypanosoma cruzi [1] = assay: Antitrypanosomal activity against trypomastigote stage of Trypanosoma cruzi Y at 25 uM measured after 24 hrs using propidium iodide by neubauer chamber method relative to control; format: functional
How it was run: (§1)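 Y strain trypomastigotes from LLC-MK2 culture supernatant, 4.0 × 10^5 per well, exposed to five compound concentrations (DMSO solutions) for 24 h at 37 °C, 5% CO2; propidium iodide 400 ng/mL for 5 min, then viable motile parasites counted in a Neubauer chamber. Percent inhibition versus untreated cultures.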

Trypanosoma cruzi [2] = assay: Antitrypanosomal activity against amastigote stage of Trypanosoma cruzi CA-I/72 infected in mouse C2C12 cells at 10 uM measured after 3 days by DAPI staining-based assay relative to control; format: functional; details: CA-I/72, C2C12, 72 h
How it was run: (§2)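 T. cruzi CA-I/72 trypomastigotes harvested from infected C2C12 myocytes 7 days post-infection, mixed with C2C12 cells (1:15 host:parasite), treated immediately with serially diluted compound; 3 days incubation, paraformaldehyde fixation, DAPI staining, automated high-content imaging. Activity normalized to untreated wells and 10 uM benznidazole; host viability as C2C12 count relative to untreated wells.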

[3] = biological target: Cruzipain (Trypanosoma cruzi) (UniProt P25779); assay: Inhibition of Trypanosoma cruzi cruzain at 100 uM using Z-Phe-Arg-aminomethylcoumarin as substrate measured after 5 mins by spectrofluorimetry
How it was run: (§3)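 Recombinant cruzain (0.5 nM, MMTS-protected, anion-exchange purified) in 0.1 M sodium acetate pH 5.5 with 0.1 mM beta-mercaptoethanol and 2.5 uM Z-FR-AMC, read fluorimetrically over 5 min; activity from initial rate versus DMSO control. Triton X-100 0.01% standard; detergent-sensitivity tests used 0.01% vs 0.1%. Run with and without 10 min pre-incubation; two independent experiments in triplicate; E64 100 uM positive control.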

[4] = biological target: Cruzipain (Trypanosoma cruzi) (UniProt P25779); assay: Inhibition of Trypanosoma cruzi cruzain at 100 uM pre-incubated for 10 mins followed by addition of Z-Phe-Arg-aminomethylcoumarin as substrate measured after 5 mins by spectrofluorimetry; how it was run: as §3
[5] = (§4) Cytotoxicity against mouse J774 cells assessed as cell viability at 10 uM measured after 24 hrs by MTT assay; format: cell-based; details: J774 cells, read-out: Activity
How it was run: (§5)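 J774 macrophages seeded in RPMI-1640 with 10% FBS for 16 hours, exposed 24 h at 37 °C to compound (10–100 umol/L range) in 0.01% DMSO vehicle; MTT (5 mg/mL) 4 h, formazan dissolved in DMSO, absorbance 540 nm. Viability as percent of untreated cells; three wells per treatment.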

Trypanosoma cruzi [6] = assay: Antitrypanosomal activity against amastigote stage of Trypanosoma cruzi CA-I/72 infected in mouse C2C12 cells measured after 3 days by DAPI staining-based assay; format: functional, organism-based; details: CA-I/72, C2C12, 72 h; how it was run: as §2
Cruzipain = Cruzipain (Trypanosoma cruzi, UniProt P25779); assay: Inhibition of Trypanosoma cruzi cruzain using Z-Phe-Arg-aminomethylcoumarin as substrate measured after 5 mins by spectrofluorimetry
How it was run: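 IC50 for cruzain: 10 min enzyme–compound pre-incubation, then 0.5 nM cruzain with 2.5 uM Z-FR-AMC in 0.1 M sodium acetate pH 5.5, 0.1 mM beta-mercaptoethanol, 0.01% Triton X-100, fluorescence over 5 min; at least nine compound concentrations in triplicate, two independent experiments, curves fitted for IC50.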

[7] = biological target: Cruzipain (Trypanosoma cruzi) (UniProt P25779); assay: Inhibition of Trypanosoma cruzi cruzain at 100 uM using Z-Phe-Arg-aminomethylcoumarin as substrate measured after 5 mins in presence of 0.01% triton by spectrofluorimetry; how it was run: as §3
[8] = biological target: Cruzipain (Trypanosoma cruzi) (UniProt P25779); assay: Inhibition of Trypanosoma cruzi cruzain at 100 uM using Z-Phe-Arg-aminomethylcoumarin as substrate measured after 5 mins in presence of 0.1% triton by spectrofluorimetry; how it was run: as §3
J774 = assay: as §4; format: cell-based; details: j774, 24 h, 10 µM; how it was run: as §5
Trypanosoma cruzi [9] = assay: Antitrypanosomal activity against trypomastigote stage of Trypanosoma cruzi Y measured after 24 hrs using propidium iodide by neubauer chamber method; format: functional, organism-based; how it was run: as §1
[10] = biological target: Cruzipain (Trypanosoma cruzi) (UniProt P25779); assay: Inhibition of Trypanosoma cruzi cruzain at 6.25 uM using Z-Phe-Arg-aminomethylcoumarin as substrate measured after 5 mins in presence of 0.01% triton by spectrofluorimetry; how it was run: as §3
[11] = biological target: Cruzipain (Trypanosoma cruzi) (UniProt P25779); assay: Inhibition of Trypanosoma cruzi cruzain at 6.25 uM using Z-Phe-Arg-aminomethylcoumarin as substrate measured after 5 mins in presence of 0.1% triton by spectrofluorimetry; how it was run: as §3
[12] = biological target: Cruzipain (Trypanosoma cruzi) (UniProt P25779); assay: Inhibition of Trypanosoma cruzi cruzain at 25 uM using Z-Phe-Arg-aminomethylcoumarin as substrate measured after 5 mins by spectrofluorimetry; how it was run: as §3
[13] = biological target: Cruzipain (Trypanosoma cruzi) (UniProt P25779); assay: Inhibition of Trypanosoma cruzi cruzain at 25 uM pre-incubated for 10 mins followed by addition of Z-Phe-Arg-aminomethylcoumarin as substrate measured after 5 mins by spectrofluorimetry; how it was run: as §3
[14] = biological target: Cruzipain (Trypanosoma cruzi) (UniProt P25779); assay: Inhibition of Trypanosoma cruzi cruzain at 50 uM using Z-Phe-Arg-aminomethylcoumarin as substrate measured after 5 mins by spectrofluorimetry; how it was run: as §3
[15] = biological target: Cruzipain (Trypanosoma cruzi) (UniProt P25779); assay: Inhibition of Trypanosoma cruzi cruzain at 50 uM using Z-Phe-Arg-aminomethylcoumarin as substrate measured after 5 mins in presence of 0.01% triton by spectrofluorimetry; how it was run: as §3
[16] = biological target: Cruzipain (Trypanosoma cruzi) (UniProt P25779); assay: Inhibition of Trypanosoma cruzi cruzain at 50 uM using Z-Phe-Arg-aminomethylcoumarin as substrate measured after 5 mins in presence of 0.1% triton by spectrofluorimetry; how it was run: as §3
[17] = biological target: Cruzipain (Trypanosoma cruzi) (UniProt P25779); assay: Inhibition of Trypanosoma cruzi cruzain at 50 uM using Z-Phe-Arg-aminomethylcoumarin as substrate measured after 5 mins in presence of BSA by spectrofluorimetry
How it was run: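 Cruzain aggregation test: compound pre-incubated with 2 mg/mL BSA, then cruzain (0.5 nM) activity on 2.5 uM Z-FR-AMC in 0.1 M sodium acetate pH 5.5, 0.1 mM beta-mercaptoethanol, 0.01% Triton X-100, monitored 5 min by fluorescence; inhibition from initial rate against DMSO control.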

[18] = biological target: Cruzipain (Trypanosoma cruzi) (UniProt P25779); assay: Inhibition of Trypanosoma cruzi cruzain at 50 uM pre-incubated for 10 mins followed by addition of Z-Phe-Arg-aminomethylcoumarin as substrate measured after 5 mins by spectrofluorimetry; how it was run: as §3

Sequence of Cruzipain (P25779 whole entry): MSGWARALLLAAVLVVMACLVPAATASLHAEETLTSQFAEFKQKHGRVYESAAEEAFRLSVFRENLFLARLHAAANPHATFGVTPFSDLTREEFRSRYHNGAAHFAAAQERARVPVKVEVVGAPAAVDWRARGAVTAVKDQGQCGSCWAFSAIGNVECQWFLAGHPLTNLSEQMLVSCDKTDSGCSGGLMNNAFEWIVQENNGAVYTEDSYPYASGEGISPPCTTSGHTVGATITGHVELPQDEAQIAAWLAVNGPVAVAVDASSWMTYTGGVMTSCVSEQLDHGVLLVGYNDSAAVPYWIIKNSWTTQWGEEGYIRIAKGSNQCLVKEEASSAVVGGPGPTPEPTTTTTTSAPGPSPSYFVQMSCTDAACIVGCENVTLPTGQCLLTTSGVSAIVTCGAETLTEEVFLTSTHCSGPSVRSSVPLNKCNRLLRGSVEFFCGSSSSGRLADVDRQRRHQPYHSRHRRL
Sequence of Cruzipain (Trypanosoma cruzi) (P25779 123-467 limits assumed): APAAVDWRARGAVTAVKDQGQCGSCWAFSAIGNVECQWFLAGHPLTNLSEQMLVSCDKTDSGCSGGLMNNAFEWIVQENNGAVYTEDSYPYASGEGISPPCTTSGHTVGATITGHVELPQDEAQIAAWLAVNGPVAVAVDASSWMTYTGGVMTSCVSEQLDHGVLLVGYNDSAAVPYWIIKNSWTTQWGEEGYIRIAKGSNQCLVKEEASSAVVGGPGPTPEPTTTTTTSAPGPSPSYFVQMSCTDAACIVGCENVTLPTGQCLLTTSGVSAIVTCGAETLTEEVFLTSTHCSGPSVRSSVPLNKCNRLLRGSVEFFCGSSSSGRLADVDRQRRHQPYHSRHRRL

| SMILES | inhibition at 25 µM (Trypanosoma cruzi [1]) [%] | inhibition at 10 µM (Trypanosoma cruzi [2]) [%] | inhibition [3] [%] | inhibition [4] [%] | further results |
| --- | --- | --- | --- | --- | --- |
| CCOC(=O)c1c(/N=C2\SCC(=O)N2c2ccccc2)sc2c1CCCC2 | 3.2 | 20.1 | 0 | 17 |  |
| CC(C)OC(=O)c1c(NC(=S)Nc2ccccc2)sc2c1CCCC2 | 5.8 | 59.6 | 43 | 74 | viability at 24 h, 10 µM [5]: > 50%; IC50 (Trypanosoma cruzi [6]): 8.78 µM |
| C=CCNC(=S)Nc1sc2c(c1C(=O)OCC)CCCC2 | 11.9 | 11.9 | 29 | 41 |  |
| CCOC(=O)c1c(/N=C2\SC(CC(=O)O)C(=O)N2c2ccccc2)sc2c1CCCC2 (stereo not given) | 6.4 | 37.4 | 66 | 86 | IC50 (Cruzipain): 121 µM; inhibition [7]: 5.4%; inhibition [8]: 18% |
| CC(C)OC(=O)c1c(/N=C2\SCC(=O)N2c2ccccc2)sc2c1CCCC2 | 27 | 39.4 | 33 | 72 | Activity (J774): Toxic; IC50 (Trypanosoma cruzi [6]): 6.96 µM |
| O=C(Cn1ccnc1[N+](=O)[O-])NCc1ccccc1 [BENZNIDAZOLE] | 100 | 94.5 |  |  | IC50 (Trypanosoma cruzi [6]): 1.17 µM |
| C=CCn1c(-c2ccccc2)cs/c1=N\c1sc2c(c1C(=O)OC(C)C)CCCC2 | 6.1 | 36 | 29 | 67 |  |
| CCOC(=O)c1c(/N=C2\SC(C(=O)OCC)C(=O)N2c2ccccc2)sc2c1CCCC2 (stereo not given) | 9 | 0.43 | 46 | 66 |  |
| C=CCNC(=S)Nc1sc2c(c1C(=O)OC(C)C)CCCC2 | 15.1 | 37.8 | 29 | 34 |  |
| CC(C)OC(=O)c1c(/N=C2\SC(CC(=O)O)C(=O)N2c2ccccc2)sc2c1CCCC2 (stereo not given) | 6.4 | 43.5 | 32 | 77 |  |
| C=CCN1C(=O)C(C(=O)OCC)S/C1=N\c1sc2c(c1C(=O)OCC)CCCC2 (stereo not given) | 16.7 | 30 | 18 | 59 |  |
| C=CCn1c(C)c(C(=O)OCC)s/c1=N\c1sc2c(c1C(=O)OCC)CCCC2 | 7.1 | 18.3 | 34 | 82 | IC50 (Cruzipain): 85 µM; inhibition [7]: 33%; inhibition [8]: 29% |
| C=CCN1C(=O)CS/C1=N\c1sc2c(c1C(=O)OC(C)C)CCCC2 | 84.1 | 4.03 | 45 | 70 | IC50 (Trypanosoma cruzi [9]): 10.3 µM |
| C=CCN1C(=O)C(CC(=O)O)S/C1=N\c1sc2c(c1C(=O)OC(C)C)CCCC2 (stereo not given) | 7.7 | 47.2 | 52 | 80 | IC50 (Cruzipain): 111 µM; inhibition [7]: 53%; inhibition [8]: 52.7% |
| C=CCn1c(-c2ccccc2)cs/c1=N\c1sc2c(c1C(=O)OCC)CCCC2 | 5.1 | 53.1 | 87 | 97 | viability at 24 h, 10 µM [5]: > 50%; IC50 (Trypanosoma cruzi [6]): 9.7 µM; IC50 (Cruzipain): 2.4 µM; inhibition [10]: 62%; inhibition [11]: 55% |
| C=CCn1c(C)c(C(=O)OCC)s/c1=N\c1sc2c(c1C(=O)OC(C)C)CCCC2 | 6.7 | 39.2 |  |  | inhibition [12]: 38%; inhibition [13]: 71% |
| C=CCN1C(=O)C(CC(=O)O)S/C1=N\c1sc2c(c1C(=O)OCC)CCCC2 (stereo not given) | 5.1 | 13.8 | 64 | 89 | inhibition [14]: 50%; IC50 (Cruzipain): 50 µM; inhibition [15]: 47%; inhibition [16]: 44%; inhibition [17]: 42% |
| CCOC(=O)c1c(/N=c2\scc(-c3ccccc3)n2-c2ccccc2)sc2c1CCCC2 | 5.8 | 23.6 |  |  | inhibition [14]: 16%; inhibition [18]: 40% |
| CCOC(=O)c1c(NC(=S)Nc2ccccc2)sc2c1CCCC2 | 1.6 | 47 | 12 | 4 |  |
| CC(C)OC(=O)c1c(/N=c2\scc(-c3ccccc3)n2-c2ccccc2)sc2c1CCCC2 | 4.5 | 59.5 | 13 | 25 | viability at 24 h, 10 µM [5]: > 50%; IC50 (Trypanosoma cruzi [6]): 6.03 µM |
| C=CCN1C(=O)CS/C1=N\c1sc2c(c1C(=O)OCC)CCCC2 | 4.5 | 17 | 23 | 40 |  |
| CC(C)C[C@H](NC(=O)[C@H]1O[C@@H]1C(=O)O)C(=O)NCCCCN=C(N)N [E-64] |  |  |  |  | IC50 (Cruzipain): 0.4 µM |
